Measured values collected from several papers.
Each line is one published result; the experiments were not run side by side.
HRH3: Histamine H3 receptor (HRH3, Homo sapiens, UniProt Q9Y5N1)
Ntsr1: Neurotensin receptor type 1 (Ntsr1, Rattus norvegicus, UniProt P20789)
CNR2: Cannabinoid receptor 2 (CNR2, Homo sapiens, UniProt P34972)
CHRNA7: Neuronal acetylcholine receptor subunit alpha-7 (CHRNA7, Homo sapiens, UniProt P36544)

Compound	target	observed	action	technique	setting	quantity	result
CC[C@H](C)[C@H](NC(C)=O)C(=O)N[C@@H](CCC(=O)O)C(=O)N[C@H](C(=O)N[C@H](C=O)CC(=O)O)[C@@H](C)O	Caspase-2 (Homo sapiens, UniProt P42575)	enzyme activity	inhibitor	–	–	IC50	73.3 nM
COC(=O)c1cc(N(C)C(=O)c2ccn3ncc(-c4ccc(C(=O)O)cc4)c3c2)ccc1Cl	HRH3	cell-free assay	–	–	–	IC50	> 30000 nM
CC(C)C[C@H](NC(=O)[C@@H](N)C(C)(C)C)C(=O)N[C@@H](CCCNC(=N)N)C(=O)N[C@@H](CCCCN)C(=O)N1CCC[C@H]1C(=O)N[C@@H](Cc1ccc(O)cc1)C(=O)O	Ntsr1	ligand displacement	–	flow cytometry	–	Ki	> 100000 nM
CCC(CC)(NC(=O)c1ccc(N2CC(OC)C2)c(OC[C@H]2C[C@@H]2CO)n1)C(=O)NCCOCCOCCNC(=O)c1ccc2c(c1)C1(OC2=O)c2ccc(N(C)C)cc2[Si](C)(C)c2cc(N(C)C)ccc21	CNR2	ligand displacement	–	radioligand	cell membranes	Ki	1620 nM
C=C1CC[C@H]2O[C@]2(C)CC[C@@H]2[C@@H]1CC2(C)C	CNR2	ligand displacement	–	radioligand	cell membranes	Ki	> 10000 nM
COc1ccc2c3c([nH]c2c1)CCN(C)CC3	CHRNA7	ion current	antagonist	two-electrode voltage clamp	oocytes	IC50	10300 nM
CC(C)(C)OC(=O)N1CCN(C(=O)n2cc(-c3ccc(OC(F)(F)F)cc3)nn2)C(Cc2ccccc2)C1 (stereo not drawn)	Monoacylglycerol lipase ABHD6 (Abhd6, Mus musculus, UniProt Q8R2Y0)	enzyme activity	inhibitor	–	–	IC50	8.1 nM
CNC(=O)c1ccc(-c2cnn3ccc(C(=O)N(C)c4ccc(Cl)c(C(=O)OC)c4)cc23)cc1	HRH3	cell-free assay	–	–	–	IC50	> 30000 nM
COc1ccc2[nH]c3c(c2c1)CCN(C)CC3	CHRNA7	ion current	antagonist	two-electrode voltage clamp	oocytes	IC50	11200 nM
CCC(CC)(NC(=O)c1ccc(C2CC2)c(Cc2ccc(F)cc2)n1)C(=O)NCCOCCOCCNC(=O)c1ccc2c(c1)C(=O)OC21c2ccc(N)c(S(=O)(=O)O)c2Oc2c1ccc(N)c2S(=O)(=O)O	CNR2	ligand displacement	–	radioligand	cell membranes	Ki	141 nM
CC(C)C[C@@H]1NC(=O)[C@H](C(C)(C)C)NC(=O)[C@H](Cc2ccc(O)cc2)NC(=O)[C@@H]2CCCN2C(=O)[C@H](CCCCN)NC(=O)[C@H](CCCNC(=N)N)NC1=O	Ntsr1	ligand displacement	–	–	–	Ki	> 100000 nM
CCCCCc1cc(O)c2c(c1)OC(C)(CCC=C(C)C)C=C2 (stereo not drawn)	CNR2	ligand displacement	–	radioligand	cell membranes	Ki	1740 nM
